Common to all, as to conditions: tested as the 18F-labelled form
In test [1] the target is Sodium-dependent serotonin transporter (Rattus norvegicus) (UniProt P31652). Description: Specific binding in rat hypothalamus at 60 min postinjection in vivo. Format: functional, organism-based. Put shortly:
(§1)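 Male Sprague-Dawley rats, n=3 per time point, received about 20 µCi of F-18 radioligand in saline iv by tail vein and were killed at 10–120 min. %ID/g was measured with decay and tail-residual correction. Hypothalamic specific binding = (%ID/g hypothalamus − %ID/g cerebellum)/%ID/g cerebellum; mean ± SD.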

For test [2], the species on record is Rattus norvegicus. Briefly: Regional uptake of [18F]AFA in cerebellum of rat pretreated with compound nisoxetine; n=3. Format: functional, organism-based. The essentials: (§2)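 Male Sprague-Dawley rats, three per group, received blocker (2 mg/kg iv in saline) or saline only (controls) 10–15 min before about 20 µCi of tail-vein F-18 radioligand. Killed 60 min after tracer. Blood and brain regions weighed and gamma-counted. %ID/g was decay- and tail-corrected; mean ± SD.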

The species entered for test [3] is Rattus norvegicus. Description: Regional uptake of [18F]AFA in hypothalamus of rat pretreated with compound GBR-12935; n=3. Format: functional, organism-based. The essentials:
as §2

In test [4] the target is Sodium-dependent serotonin transporter (Rattus norvegicus) (UniProt P31652). Description: Specific binding of [18F]AFA in rat thalamus after GBR-12935 treatment; n=3. Format: functional, tissue-based. The essentials:
(§3)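 Rats, three per group, were pretreated iv with blocker at 2 mg/kg in saline, or with saline as control, 10–15 min before tail-vein F-18 radioligand (about 20 µCi). Killed at 60 min and regional %ID/g determined. Specific binding = (region activity − cerebellum activity)/cerebellum activity; mean ± SD.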

Test [5] shares this target. Description: Specific binding of [18F]AFA in rat frontal cortex after GBR-12935 treatment; n=3. The class given is functional, tissue-based. The essentials:
as §3

For test [6] the target is unchanged. Description: Specific binding of [18F]AFA in rat thalamus after citalopram treatment; n=3. Format: functional, tissue-based. Put shortly: as §3
Test [7] shares this target. Briefly: Specific binding in rat hypothalamus at 30 min postinjection in vivo. The class given is functional, organism-based. The essentials:
as §1

The species entered for test [8] is Rattus norvegicus. Description: Regional uptake of [18F]-AFA in blood of rat pretreated with compound citalopram; n=3. The class given is functional, organism-based. Put shortly:
as §2

The target of test [9] is Sodium-dependent serotonin transporter (Rattus norvegicus) (UniProt P31652). Briefly: Specific binding in rat hypothalamus at 90 min postinjection in vivo. The class given is functional, organism-based. Put shortly:
as §1

Test [10] has the same target. Description: Specific binding of [18F]AFA in rat hypothalamus after citalopram treatment; n=3. The class given is functional, tissue-based. The essentials: as §3
The species named for test [11] is Rattus norvegicus. Briefly: Regional uptake of [18F]AFA in blood of rat pretreated with compound nisoxetine; n=3. The class given is functional, organism-based. Put shortly: as §2
The species named for test [12] is Rattus norvegicus. Briefly: Regional uptake of [18F]AFA in hippocampus of rat pretreated with compound GBR-12935; n=3. Format: functional, organism-based. The essentials:
as §2

The species named for test [13] is Rattus norvegicus. Description: Regional uptake of [18F]-AFA in blood of rat pretreated with compound GBR-12935; n=3. Format: functional, organism-based. Put shortly: as §2
For test [14], the species on record is Rattus norvegicus. Briefly: Regional uptake of [18F]-AFP in striatum of rat pretreated with compound 7f; n=3.
The species named for test [15] is Rattus norvegicus. Briefly: Regional uptake of [18F]AFA in blood of rat pretreated with compound 7f; n=3. The class given is functional, organism-based.
The target in test [16] is Sodium-dependent serotonin transporter (Rattus norvegicus) (UniProt P31652). Description: Specific binding of [18F]AFA in rat hypothalamus after nisoxetine treatment; n=3. The class given is functional, tissue-based. Put shortly:
as §3

The target is the same in test [17]. Briefly: Specific binding of [18F]AFA in rat hippocampus after GBR-12935 treatment; n=3. The class given is functional, tissue-based. Put shortly:
as §3

For test [18] the target is unchanged. Briefly: Specific binding in rat hypothalamus at 10 min postinjection in vivo. The class given is functional, organism-based. Put shortly:
as §1

The species entered for test [19] is Rattus norvegicus. Description: Regional uptake of [18F]AFA in frontal cortex of rat pretreated with compound GBR-12935; n=3. The class given is functional, organism-based. Put shortly: as §2
The target in test [20] is Sodium-dependent serotonin transporter (Rattus norvegicus) (UniProt P31652). Briefly: Specific binding in rat hypothalamus at 120 min postinjection in vivo. The class given is functional, organism-based. Put shortly: as §1
The species entered for test [21] is Rattus norvegicus. Briefly: Regional uptake of [18F]AFA in hippocampus of rat pretreated with compound 7f; n=3. Format: functional, organism-based.
Test [22] is filed under the species Rattus norvegicus. Briefly: Regional uptake of [18F]-AFA in hypothalamus of rat pretreated with compound 7f; n=3. The class given is functional, organism-based.
Test [23] deals with Sodium-dependent serotonin transporter (Rattus norvegicus) (UniProt P31652). Description: Specific binding of [18F]AFA in rat hippocampus after citalopram treatment; n=3. The class given is functional, tissue-based. Put shortly: as §3
Test [24] is filed under the species Rattus norvegicus. Briefly: Regional uptake of [18F]AFA in cerebellum of rat pretreated with compound 7f; n=3. Format: functional, organism-based.

Sodium-dependent serotonin transporter (Rattus norvegicus), sequence (P31652 whole entry): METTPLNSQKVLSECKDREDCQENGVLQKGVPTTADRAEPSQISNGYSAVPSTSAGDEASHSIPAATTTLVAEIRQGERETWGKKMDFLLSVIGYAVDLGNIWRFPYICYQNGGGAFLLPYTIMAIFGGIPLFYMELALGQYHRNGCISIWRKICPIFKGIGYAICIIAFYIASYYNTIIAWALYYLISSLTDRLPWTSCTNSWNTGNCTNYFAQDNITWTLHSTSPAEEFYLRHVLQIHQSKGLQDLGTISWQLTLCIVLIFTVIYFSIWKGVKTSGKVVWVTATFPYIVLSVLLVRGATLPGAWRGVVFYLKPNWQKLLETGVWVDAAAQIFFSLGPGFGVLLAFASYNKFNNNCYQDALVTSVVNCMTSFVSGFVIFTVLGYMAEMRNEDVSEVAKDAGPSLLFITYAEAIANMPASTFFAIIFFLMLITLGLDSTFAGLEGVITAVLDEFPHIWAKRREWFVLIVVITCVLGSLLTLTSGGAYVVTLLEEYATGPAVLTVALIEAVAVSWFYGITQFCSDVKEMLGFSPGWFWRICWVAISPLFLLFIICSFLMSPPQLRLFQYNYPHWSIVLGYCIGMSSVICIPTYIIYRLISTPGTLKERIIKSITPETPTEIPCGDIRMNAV

Regarding `CN(C)Cc1ccccc1Sc1ccc(CCCF)cc1N`, the Specific binding in test [1] is 0.85 %ID/g; in test [4], 0.98 %ID/g; in test [5] it was 0.64 %ID/g; in test [6] it was 0.74 %ID/g; in [7], 0.57 %ID/g; in test [10], 0.66 %ID/g. The Specific binding in test [16] came to 0.84 %ID/g; in test [17], 0.77 %ID/g; in [18], 0.34 %ID/g; in test [23], 0.32 %ID/g. For the same compound, the Uptake in the test filed under Rattus norvegicus [2] turned out to be 0.08 %ID/g; in the test listed under Rattus norvegicus [3] it was 0.17 %ID/g; in the test listed under Rattus norvegicus [8], 0.09 %ID/g; in the test listed under Rattus norvegicus [11], 0.08 %ID/g; in the test listed under Rattus norvegicus [12] it was 0.16 %ID/g; in the test listed under Rattus norvegicus [13], 0.09 %ID/g. In addition, the Uptake in the test listed under Rattus norvegicus [14] came to 0.08 %ID/g; in the test filed under Rattus norvegicus [15] it was 0.07 %ID/g; in the test filed under Rattus norvegicus [19], 0.15 %ID/g; in the test filed under Rattus norvegicus [21], 0.08 %ID/g; in the test listed under Rattus norvegicus [22], 0.1 %ID/g; in the test filed under Rattus norvegicus [24] it was 0.08 %ID/g. Moreover, the Specific binding (dimensionless ratio) in [9] came out at 1.85; in test [20], 2.4.

These data come from ChEMBL document CHEMBL1145212, “Fluorinated diaryl sulfides as serotonin transporter ligands: synthesis, structure-activity relationship study, and in vivo evaluation of fluorine-18-labeled compounds as PET imaging agents” (J Med Chem, 2005).
